According to ChEMBL document CHEMBL5329147, “Synthesis of tryptanthrin appended dispiropyrrolidine oxindoles and their antibacterial evaluation” (RSC Med Chem, 2023):
Converted amounts (≈) assume the structure as drawn.

Experiments:
Staphylococcus aureus [1] = assay: Bactericidal activity against Staphylococcus aureus ATCC 29213 assessed as reduction in bacterial load at 10 times of MIC incubated for 24 hrs by time kill analysis; assay type: functional; parameters: scale not given: the % may be the effect or the level left
How it was run: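 Time-kill assay. ~10^6 CFU/mL in MHBII was exposed to 1X and 10X MIC, 37 °C with shaking for 24 h. Samples were taken at 0, 1, 6 and 24 h, serially diluted in PBS, plated on MHA and incubated 37 °C 18–20 h. Colonies were counted as CFU/mL survivors. Three repeats in duplicate; mean plotted.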

Staphylococcus aureus [2] = assay: Antibacterial activity against vancomycin resistant Staphylococcus aureus […] 12 assessed as bacterial growth inhibition incubated for 18 to 24 hrs by broth microdilution method; assay type: functional; settings: time 18-24 hrs
How it was run: (§1)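 CLSI broth microdilution in MHBII; overnight starter cultures (single MHA colony, 37 °C, shaking) adjusted by OD600 to 10^6 CFU/mL. Compounds from DMSO stocks (10 mg/mL), two-fold series 64–0.5 mg/L. Incubation 37 °C, 18-24 h. MIC = lowest concentration with no visible growth. Three independent determinations, each in duplicate.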

Staphylococcus aureus [3] = assay: Antibacterial activity against vancomycin resistant Staphylococcus aureus […] 4 assessed as bacterial growth inhibition incubated for 18 to 24 hrs by broth microdilution method; assay type: functional; settings: time 18-24 hrs; how it was run: as §1
Pseudomonas aeruginosa = assay: Antibacterial activity against Pseudomonas aeruginosa ATCC 27853 assessed as bacterial growth inhibition incubated for 18 to 24 hrs by broth microdilution method; assay type: functional; settings: time 18-24 hrs
How it was run: (§2)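 CLSI broth microdilution. Overnight starter cultures (single colony, MHBII, 37 °C, shaking 18–24 h) were diluted by OD600 to 10^6 CFU/mL in MHBII. Two-fold dilutions from […] were made from 10 mg/mL DMSO stocks, then incubated 37 °C for 18-24 h. The MIC was the lowest concentration with no visible growth. Three independent runs, duplicate samples.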

Acinetobacter baumannii = assay: Antibacterial activity against Acinetobacter baumannii BAA-1605 assessed as bacterial growth inhibition incubated for 18 to 24 hrs by broth microdilution method; assay type: functional; settings: time 18-24 hrs; how it was run: as §2
Klebsiella pneumoniae = assay: Antibacterial activity against Klebsiella pneumoniae BAA 1705 assessed as bacterial growth inhibition incubated for 18 to 24 hrs by broth microdilution method; assay type: functional; settings: time 18-24 hrs; how it was run: as §2
Staphylococcus aureus [4] = assay: Antibacterial activity against Staphylococcus aureus ATCC 29213 assessed as bacterial growth inhibition incubated for 18 to 24 hrs by broth microdilution method; assay type: functional; settings: Staphylococcus aureus, ATCC 29213; time 18-24 hrs; read-out: MIC; how it was run: as §2
Escherichia coli = assay: Antibacterial activity against Escherichia coli ATCC 25922 assessed as bacterial growth inhibition incubated for 18 to 24 hrs by broth microdilution method; assay type: functional; settings: time 18-24 hrs; how it was run: as §2
Staphylococcus aureus [5] = assay: Synergistic antibacterial activity against Staphylococcus aureus ATCC 29213 assessed as bacterial growth inhibition incubated for 24 hrs in presence of (S)-8''-Bromo-1-ethyl-1'-methyl-2,12''-dioxo-12''H-dispiro[indoline-3,4'-pyrrolidine-2',6''-indolo[2,1-b]quinazoline]-3',3'-dicarbonitrile by checkerboard assay; assay type: functional
How it was run: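 Checkerboard in 96-well plates: two-fold serial dilutions, one agent along abscissa, partner antibiotic along ordinate. Wells received ~10⁵ CFU/mL S. aureus ATCC 29213 in MHBII. Incubation 37 °C, 24 h. ΣFIC = FIC A + FIC B, each FIC being combination MIC divided by MIC alone.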

Vero = assay: Cytotoxicity against African green monkey Vero cells assessed as cell viability incubated for 72 hrs by MTT assay; assay type: toxicity, cell-based; settings: chlorocebus sabaeus
How it was run: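 MTT assay on Vero cells, ~10^3 cells/well, 37 °C, 5% CO2. Compound was added at 24 h (100-12.5 μg/mL) for 72 h, then MTT for 4 h at 37 °C. Formazan was dissolved in DMSO and read at 540 nm. CC50 was the lowest concentration giving 50% viability loss. Doxorubicin positive control; triplicate.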

Staphylococcus aureus [6] = assay: Antibacterial activity against methicillin resistant Staphylococcus aureus NRS 191 assessed as bacterial growth inhibition incubated for 18 to 24 hrs by broth microdilution method; assay type: functional; settings: time 18-24 hrs; how it was run: as §1
Staphylococcus aureus [7] = assay: Antibacterial activity against methicillin resistant Staphylococcus aureus NRS 186 assessed as bacterial growth inhibition incubated for 18 to 24 hrs by broth microdilution method; assay type: functional; settings: time 18-24 hrs; how it was run: as §1
Staphylococcus aureus [8] = assay: Antibacterial activity against methicillin resistant Staphylococcus aureus NRS 129 assessed as bacterial growth inhibition incubated for 18 to 24 hrs by broth microdilution method; assay type: functional; settings: time 18-24 hrs; how it was run: as §1
[9] = Selectivity ratio of CC50 for African green monkey Vero cells to MIC against Staphylococcus aureus ATCC 29213; assay type: toxicity, cell-based
Staphylococcus aureus [10] = assay: Antibacterial activity against methicillin resistant Staphylococcus aureus NRS 192 assessed as bacterial growth inhibition incubated for 18 to 24 hrs by broth microdilution method; assay type: functional; settings: time 18-24 hrs; how it was run: as §1
Staphylococcus aureus [11] = assay: Antibacterial activity against methicillin resistant Staphylococcus aureus NRS 119 assessed as bacterial growth inhibition incubated for 18 to 24 hrs by broth microdilution method; assay type: functional; settings: time 18-24 hrs; how it was run: as §1
Staphylococcus aureus [12] = assay: Antibacterial activity against methicillin sensitive Staphylococcus aureus ATCC 29213 assessed as bacterial growth inhibition incubated for 18 to 24 hrs by broth microdilution method; assay type: functional; settings: time 18-24 hrs; how it was run: as §1
Staphylococcus aureus [13] = assay: Antibacterial activity against methicillin resistant Staphylococcus aureus NRS 198 assessed as bacterial growth inhibition incubated for 18 to 24 hrs by broth microdilution method; assay type: functional; settings: time 18-24 hrs; how it was run: as §1
Staphylococcus aureus [14] = assay: Antibacterial activity against methicillin resistant Staphylococcus aureus NRS 193 assessed as bacterial growth inhibition incubated for 18 to 24 hrs by broth microdilution method; assay type: functional; settings: time 18-24 hrs; how it was run: as §1
Staphylococcus aureus [15] = assay: Antibacterial activity against methicillin resistant Staphylococcus aureus NRS 194 assessed as bacterial growth inhibition incubated for 18 to 24 hrs by broth microdilution method; assay type: functional; settings: time 18-24 hrs; how it was run: as §1

Row | MIC (Pseudomonas aeruginosa) [µg/mL] | MIC (Acinetobacter baumannii) [µg/mL] | MIC (Klebsiella pneumoniae) [µg/mL] | MIC (Escherichia coli) [µg/mL] | SMILES | MIC (Staphylococcus aureus [4]) [µg/mL] | MIC (Staphylococcus aureus [5]) [µg/mL] | other results
1 | – | – | – | – | CN[C@H](CC(C)C)C(=O)N[C@H]1C(=O)N[C@@H](CC(N)=O)C(=O)N[C@H]2C(=O)N[C@H]3C(=O)N[C@H](C(=O)N[C@H](C(=O)O)c4cc(O)cc(O)c4-c4cc3ccc4O)[C@H](O)c3ccc(c(Cl)c3)Oc3cc2cc(c3O[C@@H]2O[C@H](CO)[C@@H](O)[C@H](O)[C@H]2O[C@H]2C[C@](C)(N)[C@H](O)[C@H](C)O2)Oc2ccc(cc2Cl)[C@H]1O [VANCOMYCIN] | – | – | Activity (Staphylococcus aureus [1]): 100%; MIC (Staphylococcus aureus [2]): > 64 µg/mL; MIC (Staphylococcus aureus [3]): > 64 µg/mL
2 | > 64 | > 64 | > 64 | > 64 | CCN1C(=O)[C@]2(c3cc(Cl)ccc31)C(Cc1c[nH]c3ccccc13)NC1(c3cc(Cl)ccc3-n3c1nc1ccccc1c3=O)C2(C#N)C#N (some centres undefined) | 0.25 (≈ 0.366 µM) | – | –
3 | > 64 | > 64 | > 64 | > 64 | CCN1C(=O)[C@]2(c3ccccc31)C(Cc1ccccc1)NC1(c3cc(Br)ccc3-n3c1nc1ccccc1c3=O)C2(C#N)C#N (some centres undefined) | 0.25 (≈ 0.383 µM) | – | –
4 | – | – | – | – | CCCCCCCCCC(=O)N[C@@H](Cc1c[nH]c2ccccc12)C(=O)N[C@H](CC(N)=O)C(=O)N[C@@H](CC(=O)O)C(=O)N[C@@H]1C(=O)NCC(=O)N[C@@H](CCCN)C(=O)N[C@@H](CC(=O)O)C(=O)N[C@H](C)C(=O)N[C@@H](CC(=O)O)C(=O)NCC(=O)N[C@H](CO)C(=O)N[C@@H]([C@H](C)CC(=O)O)C(=O)N[C@@H](CC(=O)c2ccccc2N)C(=O)O[C@@H]1C | 1 (≈ 0.617 µM) | 1 | –
5 | > 64 | > 64 | > 64 | > 64 | CCN1C(=O)[C@@]2(CN(C)C3(c4cc(I)ccc4-n4c3nc3ccc(Cl)cc3c4=O)C2(C#N)C#N)c2ccccc21 (some centres undefined) | 1 (≈ 1.52 µM) | – | –
6 | – | – | – | – | CC(C)(O/N=C(\C(=O)N[C@@H]1C(=O)N2C(C(=O)[O-])=C(C[n+]3ccccc3)CS[C@H]12)c1csc(N)n1)C(=O)O [CEFTAZIDIME] | 8 (≈ 14.6 µM) | 8 | –
7 | – | – | – | – | CN(C)c1ccc(O)c2c1C[C@H]1C[C@H]3[C@H](N(C)C)C(O)=C(C(N)=O)C(=O)[C@@]3(O)C(O)=C1C2=O [MINOCYCLINE] | 0.125 (≈ 0.273 µM) | 0.125 | –
8 | > 64 | > 64 | > 64 | > 64 | CCN1C(=O)[C@]2(c3ccccc31)C1CCCN1C1(c3ccccc3-n3c1nc1ccccc1c3=O)C2(C#N)C#N (some centres undefined) | 0.25 (≈ 0.477 µM) | – | –
9 | – | – | – | – | CO[C@H]1/C=C/O[C@@]2(C)Oc3c(C)c(O)c4c(O)c(c(/C=N/N5CCN(C)CC5)c(O)c4c3C2=O)NC(=O)/C(C)=C\C=C\[C@H](C)[C@H](O)[C@@H](C)[C@@H](O)[C@@H](C)[C@H](OC(C)=O)[C@@H]1C [RIFAMPIN] | 0.008 (≈ 0.00972 µM) | 0.008 | –

Row | SMILES | MIC (Pseudomonas aeruginosa) [µg/mL] | MIC (Acinetobacter baumannii) [µg/mL] | MIC (Klebsiella pneumoniae) [µg/mL] | MIC (Escherichia coli) [µg/mL] | MIC (Staphylococcus aureus [4]) [µg/mL] | MIC (Staphylococcus aureus [5]) [µg/mL] | other results
10 | CCN1C(=O)[C@@]2(CN(C)C3(c4cc(Cl)ccc4-n4c3nc3ccccc3c4=O)C2(C#N)C#N)c2ccccc21 (some centres undefined) | > 64 | > 64 | > 64 | > 64 | 0.125 (≈ 0.235 µM) | – | Activity (Vero): Non-Toxic; MIC (Staphylococcus aureus [6]): 0.063 µg/mL (≈ 0.118 µM); MIC (Staphylococcus aureus [7]): 0.125 µg/mL (≈ 0.235 µM); MIC (Staphylococcus aureus [8]): 0.25 µg/mL (≈ 0.469 µM); selectivity ratio [9]: > 80; MIC (Staphylococcus aureus [10]): 0.25 µg/mL (≈ 0.469 µM); MIC (Staphylococcus aureus [2]): 0.25 µg/mL (≈ 0.469 µM); MIC (Staphylococcus aureus [3]): 0.25 µg/mL (≈ 0.469 µM); MIC (Staphylococcus aureus [11]): 0.125 µg/mL (≈ 0.235 µM); MIC (Staphylococcus aureus [12]): 0.25 µg/mL (≈ 0.469 µM); MIC (Staphylococcus aureus [13]): 0.25 µg/mL (≈ 0.469 µM); MIC (Staphylococcus aureus [14]): 0.25 µg/mL (≈ 0.469 µM); MIC (Staphylococcus aureus [15]): 0.5 µg/mL (≈ 0.938 µM)
